Measurements from different studies.
Each line is one published result; the experiments were not run side by side.
Cell line: MCF7
Read-out: cell growth or viability

Compound	test	setting	IC50 [µM]
CC(=O)N[C@H]1[C@@H](O[C@@H]2O[C@H](C[C@@H](O)[C@H]3O[C@@H](n4ccc(=O)[nH]c4=O)[C@H](O)[C@@H]3O)[C@H](O)[C@H](O)[C@H]2NC(=O)/C=C/CCCCCCCCCC(C)C)O[C@H](CO)[C@@H](O)[C@@H]1O	WST-1		0.52
N.N.[Cl][Pt][Cl]	MTT		46.1
O=C(NCc1ccc(C(F)(F)F)cc1)c1cn(Cc2ccc(Cl)cc2)c2ccc(Oc3ccccc3)cc2c1=O	MTT	48 h	109
COc1c(C)c2c(c(O)c1C/C=C(\C)CCC(=O)O)C(=O)OC2			0.741
N.N.[Cl][Pt][Cl]	MTT	72 h	61.6
c1ccc([Se][Au]=[c]2n(C3CCCCC3)ccn2C2CCCCC2)cc1	crystal violet		1
Cc1ccc(CNC(=O)c2cn(Cc3ccc(Cl)cc3)c3ccc(Oc4ccccc4)cc3c2=O)cc1	MTT	24 h	> 500
Fc1ccc2c(-c3nc(Cc4ccccc4)cs3)nn(Cc3ccc(Cl)cc3Cl)c2c1		48 h	32.9
O=C(NCc1ccc(F)cc1)c1cn(Cc2ccc(F)cc2)c2ccc(Oc3ccccc3)cc2c1=O	MTT	48 h	327
N.N.[Cl][Pt][Cl]	MTT	48 h	27.8
O=C(NCc1ccc(Cl)cc1)c1cn(Cc2ccc(Cl)cc2)c2ccc(Oc3ccccc3)cc2c1=O	MTT	24 h	481
CC(=O)c1c(C)c2cnc(Nc3ccc(C4CCN(CCS(C)(=O)=O)CC4)cn3)nc2n(C2CCCC2)c1=O	ATP luminescence	72 h	0.143
C#CCn1c(C(=O)/C=C/c2ccc(F)cc2)nc2ccccc21	LDH	48 h	2.48
O=C(NCc1ccc(C(F)(F)F)cc1)c1cn(Cc2ccc(F)cc2)c2ccc(Oc3ccccc3)cc2c1=O	MTT	48 h	183
CC[C@H](C)[C@@H]([C@@H](CC(=O)N1CCC[C@H]1[C@H](OC)[C@@H](C)C(=O)N[C@H](C)[C@@H](O)c1ccccc1)OC)N(C)C(=O)[C@@H](NC(=O)[C@@H](NC)C(C)C)C(C)C	CCK-8		0.0106
CC[C@@]1(O)C(=O)OCc2c1cc1n(c2=O)Cc2cc3ccccc3nc2-1	SRB	48 h	0.067
